In data set [1] the test system is Rattus norvegicus. The experiment in a line: In vivo distribution of the drug in uterus was determined at 3h following injection of five microcurics of the radiolabeled [125 I] compound in rats. It counts as ADME, organism-based. In a few lines: (§1)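 Immature female Sprague-Dawley rats (20–25 days old) given 3–5 μCi of the ¹²⁵I-radioligand into the femoral vein; killed by cervical dislocation at 1, 2 or 3 h. Uterus blotted free of blood, 10–30-mg samples weighed. Heparinized blood centrifuged, 20-μL plasma samples taken. Gamma counting, dpm by absolute counting method. Expressed as percent dose/gram tissue; uterus/plasma ratio from these values.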

The test system of data set [2] is Rattus norvegicus. The experiment in a line: In vivo distribution of the drug in plasma was determined at 2 hr following injection of five microcurics of the radiolabeled [125 I] compound in rats. It counts as ADME, organism-based. An outline of the steps: as §1
The test system of data set [3] is Rattus norvegicus. The experiment in a line: In vivo effect when coinjected with estradiol (50 ug) in immature rat muscle (after 1 hr). It counts as functional, Muscle tissue.
Data set [4] deals with Rattus norvegicus. Description: In vivo effect when coinjected with estradiol (50 ug) in immature rat plasma (after 1 hr). It counts as functional.
For data set [5], the system named is Rattus norvegicus. Description: In vivo distribution of the drug in uterus/plasma was determined at 2 hr following injection of five microcurics of the radiolabeled [125 I] compound in rats. It counts as ADME, organism-based. In a few lines:
as §1

In data set [6] the test system is Rattus norvegicus. Description: In vivo distribution of the drug in plasma was determined at 3h following injection of five microcurics of the radiolabeled [125 I] compound in rats. It counts as ADME, organism-based. In a few lines:
as §1

Data set [7] deals with Rattus norvegicus. Description: In vivo distribution of the drug in uterus was determined at 2 hr following injection of five microcurics of the radiolabeled [125 I] compound in rats. It counts as ADME, organism-based. An outline of the steps: as §1
Data set [8] concerns Rattus norvegicus. Description: In vivo distribution of the drug in plasma was determined at 1 hr following injection of five microcurics of the radiolabeled [125 I] compound in rats. It counts as ADME, organism-based. An outline of the steps: as §1
Data set [9] deals with Rattus norvegicus. Description: In vivo distribution of the drug in uterus/plasma was determined at 1 hr following injection of five microcurics of the radiolabeled [125 I] compound in rats. It counts as ADME, organism-based. An outline of the steps:
as §1

Data set [10] concerns Rattus norvegicus. Description: In vivo effect when coinjected with estradiol (50 ug) in immature rat liver (after 1 hr). It counts as functional.
The test system of data set [11] is Rattus norvegicus. Description: In vivo distribution of the drug in uterus was determined at 1 hr following injection of five microcurics of the radiolabeled [125 I] compound in rats. It counts as ADME, organism-based. An outline of the steps: as §1
Data set [12] concerns Rattus norvegicus. Description: (§2) In vivo distribution of the drug in uterus/plasma was determined at 3h following injection of five microcurics of the radiolabeled [125 I] compound in rats. It counts as ADME, organism-based. As to conditions: other tissue. In a few lines:
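Female Sprague-Dawley rats aged 20–25 days received 3–5 µCi of the [125I] radioligand via the femoral vein and were killed by cervical dislocation at 1, 2 and 3 h. Uterus was blotted free of blood, and 10–30 mg samples were weighed. Heparinized blood was centrifuged, and 20 µL plasma samples were taken. Samples were gamma-counted, with dpm found by absolute counting. Values are % dose/g, and the uterus/plasma ratio was derived from them.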

In data set [13] the test system is Rattus norvegicus. Description: In vivo effect when coinjected with estradiol (50 ug) in immature rat uterus (after 1 hr). It counts as functional.
The species entered for data set [14] is Rattus norvegicus. Description: Specific activity and expressed as Ci/mmol. It counts as functional.
Data set [15] deals with Rattus norvegicus. The description is as §2. It counts as ADME, organism-based. As to conditions: other tissue. In a few lines:
as §1
The source holds these as a separate data set.

Several values for one entry are separate records, joined by “and”; a condition that tells them apart may be missing. Equal entries are not always repeated.

Regarding `CO[C@H]1C[C@@]2(C)[C@@H](CC[C@@]2(O)/C=C/[125I])[C@@H]2CCc3cc(O)ccc3[C@H]21`, the Distribution with Rattus norvegicus [1] turned out to be 15.9%; with Rattus norvegicus [2] it was 0.25%; with Rattus norvegicus [6], 0.24%; in the data set with Rattus norvegicus [7], 17.2%; in the data set on Rattus norvegicus [8], 0.28%; in the data set with Rattus norvegicus [11], 8.18%. Moreover, the Dose was 1.29% with Rattus norvegicus [3], 0.34% with Rattus norvegicus [4], 4.52% with Rattus norvegicus [10] and 1.25% in the data set on Rattus norvegicus [13]. In addition, the uterus/plasma ratio worked out at 68.3 in the data set with Rattus norvegicus [5], 29 with Rattus norvegicus [9] and 66.3 with Rattus norvegicus [12].

`C[C@]12CC[C@@H]3c4ccc(O)cc4CC[C@H]3[C@@H]1CC[C@@]2(O)/C=C/[125I]`: the Distribution in the data set on Rattus norvegicus [1] amounted to 1.1%; in the data set on Rattus norvegicus [2], 0.192%; with Rattus norvegicus [6] it was 0.113%; with Rattus norvegicus [7], 0.96%; in the data set with Rattus norvegicus [8], 1.09%; in the data set on Rattus norvegicus [11] it was 5.89%. Moreover, the uterus/plasma ratio in the data set with Rattus norvegicus [5] turned out to be 5; in the data set with Rattus norvegicus [15], 9.7; with Rattus norvegicus [9], 5.5. Moreover, the Specific activity in the data set filed under Rattus norvegicus [14] was 2200 Ci mM-1 and 2152 Ci mM-1.

The values are drawn from ChEMBL document CHEMBL1122754, “Synthesis and evaluation of (17 alpha,20E)-21-[125I]iodo-19-norpregna-1,3,5(10),20-tetraene-3,17 -diol and (17 alpha,20E)-21-[125I]iodo-11 beta-methoxy-19-norpregna-1,3,5(10),20-tetraene-3,17-diol (17 alpha-(iodovinyl)estradiol derivatives) as high specific activity potential radiopharmaceuticals” (J Med Chem, 1984).
